Compound activity (PubChem)
CXCR6 block: blocks human CXCR6 beta-arrestin recruitment | O00574 | CHO-K1 PathHunter CXCR6 beta-arrestin, luminescence | inhibition, % at 20 µM | hit rate 0.36% among 360,000 | AID 602244; in the data active means inhibition above about 34%, passing the limit was not always enough;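 further: antagonist mode with CXCL16 agonist at 10 nM final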
HTR2A ag: mouse HTR2A agonism via beta-arrestin recruitment; P35363; CHO-K1 mHTR2A beta-arrestin complementation, luminescence; percent of 30 µM serotonin response; activation, % at 7.6 µM; hit rate 0.66% among 360,000; AID 624169;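 active means activation above a run cutoff, the mean activation of all tested compounds plus 3 SD, cut at about 14% in these data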
Target sequence (P35363 whole entry, looked up): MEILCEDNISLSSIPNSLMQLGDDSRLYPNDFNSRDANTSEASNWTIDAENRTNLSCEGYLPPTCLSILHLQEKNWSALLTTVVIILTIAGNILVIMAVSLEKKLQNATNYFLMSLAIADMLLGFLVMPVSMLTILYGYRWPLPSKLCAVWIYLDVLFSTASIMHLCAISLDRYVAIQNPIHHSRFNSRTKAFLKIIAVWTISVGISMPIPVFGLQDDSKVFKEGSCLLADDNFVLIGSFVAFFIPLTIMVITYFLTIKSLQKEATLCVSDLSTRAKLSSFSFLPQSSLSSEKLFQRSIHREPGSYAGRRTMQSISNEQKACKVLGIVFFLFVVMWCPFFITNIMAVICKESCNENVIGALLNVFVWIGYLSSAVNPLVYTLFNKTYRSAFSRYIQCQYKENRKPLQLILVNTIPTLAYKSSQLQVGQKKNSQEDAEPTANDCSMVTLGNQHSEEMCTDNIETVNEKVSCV
APJ antag: APJ receptor antagonism | hit rate 0.32% among 330,000 | P35414 | CHO-K1 APJ beta-arrestin complementation, luminescence | inhibition, % at 20 µM;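 active means inhibition above about 40% at 20 µM, limit read from the data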;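 further: cells challenged with 10 nM apelin-13 agonist together with compound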
EBI2 block: EBI2 (human) antagonism; inhibition, % at 5 µM; hit rate 0.81% among 360,000; P32249; EBI2 beta-arrestin recruitment, luminescence, 7a,25-OHC stimulated; in the data active means inhibition above about 38%;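 further: enzyme fragment complementation signal reports receptor beta-arrestin coupling in cells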
APJ ag: agonists of human APJ apelin receptor; CHO-K1 APJ PathHunter beta-arrestin, luminescence; 0% DMSO wells, 100% apelin; hit rate 0.11% among 330,000; activation, % at 20 µM;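 active means activation more than six SD over the plate average, tested at 20 µM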
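Test system – PathHunter CHO-K1 APJ (AGTRL-1) beta-arrestin reporter cells · Input – 1000 cells/well · Compound – single test compound dose, 20 µM final, 1% DMSO · Times – compound stimulation 90 min at 25 °C, detection 60 min · Technique – beta-gal luminescence · Read-out basis – APJ–arrestin association signal · Control set – negative DMSO alone, positive Apelin-13 at 10 nM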
CCR6 antag: antagonists of human CCR6 receptor. hit rate 0.49% among 340,000. P51684. inhibition, % at 20 µM. CHO-K1 CCR6 PathHunter beta-arrestin, luminescence, CCL20-stimulated;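 active means compounds whose inhibition of the agonist-driven luminescence signal at 20 µM reaches about 50%, limit read from the data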;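 further: cells stimulated with CCL20 at 14 nM final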
EBI2 conf: EBI2 (human) antagonism, single concentration confirmation; EBI2 beta-arrestin luminescence, 7a,25-OHC antagonism; hit rate 29% among 2,400; inhibition, % at 5 µM; AID 651997; shares compounds with EBI2 block;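 active means inhibition of at least 50%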
EBI2 ag: counter-screen for EBI2 antagonists: EBI2 agonist activity. EBI2-expressing cells, agonist mode, luminescence, 60 min; 0% vehicle, 100% 7α,25-dihydroxycholesterol control. AID 652000. activation, % at 5 µM. shares compounds with EBI2 block. 2,400 tested, under 10 active;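 active means activation of at least 50%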
bGal counter: counter-screen for EBI2 antagonists: E. coli beta-galactosidase inhibition; inhibition, % at 5 µM; hit rate 1% among 2,400; shares compounds with EBI2 block; purified beta-galactosidase, luminescent Galacton Star, 15 min;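 active means replicate-average signal at least 3 plate SD below neutral wells, shown as high inhibition, flagging enzyme-inhibiting false positives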;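 further: higher means stronger loss of beta-gal luminescence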
Of the large screens only hits and unclear results are named; the others gave an inactive call (follow-up assays come after a bar, where shown). Only some compounds are listed: those with a hit (about 2.1% of all), similar ones and a draw of the others.

CCN1CCN(C(=O)/C=C/c2ccc(C)o2)CC1	none
O=C(CCC1CCCC1)NNC(=O)COc1ccc(Br)cc1	EBI2 block 79 | EBI2 conf inactive | EBI2 ag inactive | bGal counter inactive
Cn1c(NCc2ccco2)nc2c1c(=O)n(Cc1ccc(Cl)c(Cl)c1)c(=O)n2C	EBI2 block 46.1 | EBI2 conf inactive | EBI2 ag inactive | bGal counter inactive
CCN(CC)c1ccc(/C=C2/C(=O)ON=C2C)cc1	none
COc1ccccc1N1CCN(C(=O)c2cc(=O)c3c(C)cc(C)cc3o2)CC1	none
C(=Cc1cccnc1)c1ccncc1	none (no result: APJ antag, APJ ag)
Cc1ccc(Nc2nc(NCCCN3CCOCC3)nc(N)c2[N+](=O)[O-])cc1C	none
Cc1cc2oc(=O)cc(CN(Cc3ccccc3)Cc3ccccc3)c2cc1Cl	EBI2 block 52.2 (no result: APJ antag, APJ ag, CCR6 antag) | EBI2 conf 51.2 | EBI2 ag inactive | bGal counter inactive
Clc1ccc(-c2nnnn2-c2ccc(Cl)c(Cl)c2)cc1Cl	EBI2 block 49.3 | EBI2 conf inactive | EBI2 ag inactive | bGal counter inactive
CC(=O)Nc1cc(-c2ccc(C(=O)N3CCOCC3)cc2)cn2c(-c3ccc(C(C)=O)cc3)cnc12	none (no result: APJ antag, APJ ag, CCR6 antag)
Cn1c(=O)n(C)c2cc([N+](=O)[O-])c(N3CCN(C(=O)c4cccc(F)c4)CC3)cc21	none
O=C(CCCOc1ccc(Cl)cc1)N1CCCCCC1	none
CC(=O)Oc1oc(-c2ccccc2)nc1C=Nc1ccccc1	none
CC1C(c2ccccc2)C(C#N)(C#N)C2(C#N)C(=O)NC1(N)C2C (centres undefined)	none
CC1CCCN(S(=O)(=O)c2ccc(NC(=O)CNC3CCCC3)cc2)C1 (centres undefined)	none
Brc1ccc(OCc2nnc(SCC3CCCCC3)o2)cc1	EBI2 block 69 | EBI2 conf inactive | EBI2 ag inactive | bGal counter inactive
O=C(/C=C/c1ccc(Cl)cc1)Nc1ccc(N2CCCCC2)cc1	EBI2 block 44 | EBI2 conf inactive | EBI2 ag inactive | bGal counter inactive
COc1ccc(C(=O)N2CCC(C(=O)c3c(C)cc(C)cc3C)CC2)cc1	EBI2 block 72 | EBI2 conf inactive | EBI2 ag inactive | bGal counter inactive
CCCc1ccc2oc(C(=O)NCCN3CCCC(C(N)=O)C3)c(C)c2c1 (centres undefined)	none
Cc1ccc(CNC(=O)C2CCN(S(=O)(=O)N3CCC4(CC3)OCCO4)CC2)cc1	EBI2 block 45.2 | EBI2 conf inactive | EBI2 ag inactive | bGal counter inactive
Cc1nc(SCC(=O)O)c(C#N)c(-c2ccco2)c1C(=O)N(C)C	none
COc1ccc(C(=O)CCNc2ccc(F)cc2)cc1	none
CCOC(=O)N1CCN(C(=O)/C=C/c2ccc3c(c2)OCO3)CC1	EBI2 block 59 | EBI2 conf 61 | EBI2 ag inactive | bGal counter inactive
COc1ccc(OCCC(=O)Nc2cc(C)on2)cc1	none
S=C1NC[C@H](c2ccccc2)N1CCCCC1CCCCC1	EBI2 block 46 | EBI2 conf inactive | EBI2 ag inactive | bGal counter inactive
O=C(/C=C/c1cccc([N+](=O)[O-])c1)N1CCN(S(=O)(=O)c2cccs2)CC1	EBI2 block 47 | EBI2 conf inactive | EBI2 ag inactive | bGal counter inactive
O=C(NCCc1ccccc1)c1cc(-c2ccccc2)c(N2CCOCC2)s1	none
O=C(Nc1ccc(S(=O)(=O)N2CCCCC2)cc1)C1CC(=O)N(c2ccc(Cl)cc2)C1 (centres undefined)	EBI2 block 88.9 | EBI2 conf 56.4 | EBI2 ag inactive | bGal counter inactive
COCCNc1nc(NCCOc2ccccc2Cl)c2sc(-c3ccccc3)cc2n1	EBI2 block 40 (no result: APJ antag, APJ ag, CCR6 antag) | EBI2 conf inactive | EBI2 ag inactive | bGal counter inactive
COc1cc(/C=C/C(=O)O)ccc1O	none
Cc1ccc(N/C=C(\C#N)c2ccc(OCCCF)cc2)cc1	EBI2 block 81 | EBI2 conf 52 | EBI2 ag inactive | bGal counter inactive
COc1ccc(-n2nnnc2C(C2CC2)N2CCN(C/C=C/c3ccccc3)CC2)cc1 (centres undefined)	none (no result: APJ antag, APJ ag, CCR6 antag)
CCn1c(SCc2ccccc2Cl)nc2nc3c(cc2c1=O)CCCC3	EBI2 block 57 (no result: APJ antag, APJ ag) | EBI2 conf inactive | EBI2 ag inactive | bGal counter inactive
CCOc1ccc(NC(=O)CN2CCN(CC(=O)Nc3cccc(F)c3)CC2)cc1	none
COc1ccc(C2=CC(=O)C[C@H](c3ccc(OC)cc3)C2)cc1	EBI2 block 54 | EBI2 conf inactive | EBI2 ag inactive | bGal counter inactive
O=C(C(=O)N1CCN(c2ccccc2F)CC1)c1ccccc1	none (no result: CXCR6 block, APJ antag, APJ ag, CCR6 antag)
Cc1cc(C)c2cc(C(=O)N3CCC(Cc4ccccc4)CC3)[nH]c2c1	EBI2 block 64 | EBI2 conf inactive | EBI2 ag inactive | bGal counter inactive
O=c1[nH]nc(CNc2ccc(OC(F)(F)F)cc2)c2ccccc12	EBI2 block 52 | EBI2 conf inactive | EBI2 ag inactive | bGal counter inactive
CN(Cc1ccc(Cl)c(Cl)c1)C(=O)c1cccc(S(=O)(=O)N2CCN(Cc3ccccc3)CC2)c1	EBI2 block 58 | EBI2 conf inactive | EBI2 ag inactive | bGal counter inactive
O=[N+]([O-])c1ccc(Nc2ccccc2O)c2nonc12	none
